# An excerpt weighted towards active compounds, which were near 1.7% of everything screened.
# SUMO1 PPI mod: modulators of SUMO1 protein-protein interactions, primary screen, biochemical, uHTS; actives 0.33% (n = 360,000); Small ubiquitin-related modifier 1 (Homo sapiens), P63165; SUMO1 binding to a labelled peptide, TR-FRET, 1 h; inhibition, % at 20 µM; in the data active means inhibition above about 37%
# STEP block: STEP phosphatase inhibitors, primary screen, biochemical, fluorescence intensity, uHTS; Tyrosine-protein phosphatase non-receptor type 5 (Homo sapiens), P54829; inhibition, % at 20 µM; recombinant STEP, OMFP fluorogenic substrate; AID 588621, 2011; actives 0.25% (n = 360,000);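 active means inhibition at 20 µM, scaled per plate between control wells, above about 37%, limit read from the data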;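 further: 0% = DMSO with enzyme and substrate and 100% = substrate only without enzyme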
#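 Measure: Control-normalized % inhibition with plate pattern correction | Test system: STEP phosphatase, cell-free reaction | Medium: pH 6.0 Bis-Tris with DTT and Tween 20 | Technique: Fluorescence, 480/540 nm | Times: Reaction 20 min, ambient temperature | Doses: Single compound dose of 20 µM, 1% DMSO final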
# LMPTP inh: LMPTP phosphatase inhibitors, primary screen, biochemical, fluorescence intensity, uHTS; Low molecular weight phosphotyrosine protein phosphatase (Homo sapiens), P24666; actives 0.22% (n = 360,000); recombinant LMPTP-A, OMFP fluorogenic substrate; inhibition, % at 20 µM; AID 651560, 2012;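 active means compounds that cut the enzyme signal by at least half of the control window in the single-dose screen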;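 further: plate controls were DMSO wells with enzyme plus substrate for no effect and substrate without enzyme for full effect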
#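 Test system: LMPTP-A phosphatase enzyme; input: 0.625 nM LMPTP-A final; reagent: OMFP substrate, 400 µM final; compound dosing: 20 µM single dose, 3% DMSO; incubation: 50 min dark incubation at room temperature; measured by: endpoint fluorescence intensity from OMFP dephosphorylation; measure: % inhibition relative to no-enzyme and uninhibited control wells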
# DNMT1 block: human DNMT1 methyltransferase inhibitors, primary screen, biochemical, molecular beacon, fluorescence, HinP1I cleavage, uHTS; DNA (cytosine-5)-methyltransferase 1 (Homo sapiens), P26358; inhibition (reported as % activation of signal), % at 10 µM; actives 0.83% (n = 360,000); AID 588458, 2011; in the data active means inhibition above about 50%
# Target sequence (P26358 504-1616 limits assumed): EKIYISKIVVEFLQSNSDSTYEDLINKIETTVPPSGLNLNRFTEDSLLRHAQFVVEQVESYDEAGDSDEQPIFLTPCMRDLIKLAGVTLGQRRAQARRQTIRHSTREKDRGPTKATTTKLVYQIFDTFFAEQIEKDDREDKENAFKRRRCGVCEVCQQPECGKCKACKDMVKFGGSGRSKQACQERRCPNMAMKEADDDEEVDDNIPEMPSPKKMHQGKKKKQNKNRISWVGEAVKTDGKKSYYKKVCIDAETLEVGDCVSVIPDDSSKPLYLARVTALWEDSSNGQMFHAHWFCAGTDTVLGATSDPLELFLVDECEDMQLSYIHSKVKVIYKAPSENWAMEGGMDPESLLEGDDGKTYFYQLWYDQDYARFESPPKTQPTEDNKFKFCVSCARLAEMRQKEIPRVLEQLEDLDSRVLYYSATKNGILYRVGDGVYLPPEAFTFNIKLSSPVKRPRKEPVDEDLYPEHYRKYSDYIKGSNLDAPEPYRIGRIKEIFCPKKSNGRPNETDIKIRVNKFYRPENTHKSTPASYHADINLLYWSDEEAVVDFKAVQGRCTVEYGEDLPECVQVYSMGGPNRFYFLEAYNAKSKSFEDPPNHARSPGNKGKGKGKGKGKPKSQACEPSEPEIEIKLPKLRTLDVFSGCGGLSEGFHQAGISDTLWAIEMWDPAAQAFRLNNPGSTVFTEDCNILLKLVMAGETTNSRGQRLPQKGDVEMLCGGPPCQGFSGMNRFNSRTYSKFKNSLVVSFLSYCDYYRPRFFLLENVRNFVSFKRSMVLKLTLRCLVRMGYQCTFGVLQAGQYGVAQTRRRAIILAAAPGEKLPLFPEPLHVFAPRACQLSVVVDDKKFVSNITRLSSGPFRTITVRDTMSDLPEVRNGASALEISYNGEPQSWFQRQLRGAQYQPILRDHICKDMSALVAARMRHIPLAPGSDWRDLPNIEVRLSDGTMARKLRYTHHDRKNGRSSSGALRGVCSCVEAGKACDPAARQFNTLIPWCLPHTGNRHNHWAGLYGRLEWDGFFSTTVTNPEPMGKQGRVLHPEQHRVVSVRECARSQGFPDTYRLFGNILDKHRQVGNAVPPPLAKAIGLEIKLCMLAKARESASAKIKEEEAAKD
# Scp-1 inhibitor: Scp-1 phosphatase inhibitors, primary screen, biochemical, colorimetric, uHTS; Carboxy-terminal domain RNA polymerase II polypeptide A small phosphatase 1 (Homo …; actives 0.88% (n = 340,000); Recombinant Scp1, phosphopeptide, malachite green phosphate absorbance; inhibition, % at 20 µM;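 active means inhibition above about 50% at 20 µM, limit read from the data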;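 further: plate controls were DMSO wells with enzyme for no effect and wells lacking enzyme for full effect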
#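 Material – SCP-1 phosphatase catalytic domain, residues 76-261 · Buffer or medium – Acidic Tris acetate buffer with magnesium and detergent · Also added – Phospho 17-mer peptide substrate · Compound – single 20 µM dose, 1% DMSO · Times – 45 min room-temperature reaction, 5 min colour, 30 min stabiliser · Technique – Phosphate-binding colour reagent, absorbance read at 630 nm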
# * hit, by the source's call; nt = no result given.
SMILES,SUMO1 PPI mod,STEP block,LMPTP inh,DNMT1 block,Scp-1 inhibitor
CC(C)c1ccc(S(=O)(=O)N2CCN(CC(=O)Nc3ccc(Cl)cc3F)CC2)cc1,-1.8,2.1,1.7,-6.2,2.3
CC(c1ccccc1)n1ccnc1CO (stereo unspecified),-4.3,2.9,0.0,0.2,nt
O=C(CCCN1C(=O)C(=Cc2ccc3c(c2)OCO3)SC1=S)Nc1ccc(C(=O)O)c(O)c1,-1.2,-1.3,51.6*,2.1,nt
CSc1nc(N(C)CCO)c2sc3nc(-c4ccco4)c4c(c3c2n1)CCC4,24.6,5.0,1.7,37.3,78.8*
O=C1c2ccccc2C(=O)N1/N=C/c1ccc(O)c(O)c1O,36.2,21.7,68.0*,3.6,7.7
CCc1nc2ccc(C(=O)NCCN3CCOCC3)cn2c1N(CC)CCOC,4.0,0.8,-2.4,-3.2,nt
O=C1/C(=C/c2ccco2)SC(=S)N1c1cccnc1,107.4*,78.8*,74.7*,99.4*,87.0*
CN1CCc2nc3sc(C(=O)C45CC6CC(CC(C6)C4)C5)c(N)c3cc2C1,6.0,5.1,1.9,77.7*,2.1
COCc1nnc(NS(=O)(=O)c2c(C)cc(C)cc2C)s1,-0.9,-3.4,-2.2,0.2,-1.8
O=C(COc1cccc2ccccc12)N/N=C/c1ccco1,-16.6,1.4,-2.3,1.0,-2.2
Cc1ccccc1-c1nc(S(=O)(=O)c2ccccc2)c(N2CCCC2)o1,0.5,0.5,2.2,-1.1,-4.8
CC(/C=C/c1ccc(C)o1)=C\C(=O)O,-0.5,2.1,-1.5,3.9,-4.3
CCc1cccc(NC(=O)c2ccc(CNc3c(N4CCCC4)c(=O)c3=O)cc2)c1,48.8*,3.2,2.2,-3.4,-4.3
CCOc1ccc2nc(SCC(=O)NC(=O)NCc3ccco3)sc2c1,2.4,-1.2,3.6,-6.5,-7.0
C[C@@H]1CN([C@H](C)CO)C(=O)CCCn2cc(nn2)CO[C@H]1CN(C)C(=O)Nc1ccnc(N2CCOCC2)c1,108.1*,2.7,14.0,1.8,nt
COc1ccc(CCC(N)=O)cc1OC,-2.8,4.1,0.0,1.2,16.4
COc1cc(C(=O)C(=O)c2ccc(OC)c(OC)c2)ccc1O,38.2*,1.4,-0.5,8.5,-18.1
O=C(O)CCCNc1cc(N2CCN(C(=O)c3ccco3)CC2)c2noc3c2c1C(=O)c1ccccc1-3,53.8*,45.1*,6.4,45.9,78.2*
COCCN1C(=O)c2ccccc2C(C(=O)NCCN(C)C)C1c1ccc(F)cc1 (stereo unspecified),-3.6,-1.5,-1.1,4.5,4.6
Cc1ccc(CNC(=O)C2CSC3(C)CCC(=O)N23)cc1 (stereo unspecified),3.8,-1.1,-0.8,-1.9,-5.0
O=C(COc1c(Br)cc(Br)c2cccnc12)Nc1ccccc1F,47.1*,3.2,9.0,32.9,-10.6
O=C1CCCN1CCCNc1nc(NCc2ccccc2)nc2ccsc12,2.4,-0.4,67.5*,6.8,nt
NNC(=O)C1C(O)CCC2CN3CCc4c([nH]c5ccccc45)C3CC21 (stereo unspecified),-19.0,-5.4,2.2,-3.4,4.7
O=C(Nc1ccc(Nc2ccncc2)cc1)c1ccc(Nc2ccnc3ccc([N+](=O)[O-])cc23)cc1[N+](=O)[O-],44.9*,1.5,89.2*,22.7,-7.3
CC(=O)Nc1ccc(N(C(=O)CNC(=O)c2ccco2)C(C(=O)NC2CCCC2)c2ccco2)cc1 (stereo unspecified),2.8,0.3,-1.0,4.0,0.1
SMILES,SUMO1 PPI mod,STEP block,LMPTP inh,DNMT1 block,Scp-1 inhibitor
Cc1cc(N2CCCC2)nc(-c2ccccc2O)n1,69.1*,5.9,1.2,-0.5,-12.7
CCCC[C@@H]1CNC(=O)C(=O)N1CC1CCCCC1,2.0,nt,-1.1,nt,nt
Cc1ccc(NCc2ccccc2OCc2ccccc2F)cc1,-3.8,-1.2,4.1,-4.9,2.5
O=C(Cn1c(=O)cnc2ccccc21)Nc1cccc(S(=O)(=O)N2CCOCC2)c1,-23.4,-1.8,0.4,-1.8,5.8
Cc1cccc(S(=O)(=O)Nc2cc(Cl)ccc2N2CCOCC2)c1,-5.9,-2.9,2.5,-3.8,-12.4
Cc1cc(/C=N/NC(N)=S)c(O)c(/C=N/NC(N)=S)c1,-6.6,-1.4,1.4,53.2*,12.3
O=C(c1ccc2ccccc2c1)c1cccc(F)c1C(=O)O,-8.3,-1.7,-0.7,8.5,nt
CCOC(=O)C1=C(COC(=O)/C=C/c2cccc(F)c2)NC(=O)NC1C (stereo unspecified),-12.3,2.5,-1.2,1.5,-12.4
CC(=O)Nc1ccc(CNc2nc(NCc3cccs3)nc3ccsc23)cc1,0.0,1.4,60.6*,-8.1,nt
Cc1ccccc1NC(=O)CSc1nnc(-c2ccco2)c(-c2ccco2)n1,26.9,6.0,28.9,105.6*,68.2*
O=C(NCCN1CCC(n2c(=O)[nH]c3ccccc32)CC1)c1cccc2c1-c1ccccc1C2=O,55.4*,nt,13.3,nt,nt
CC1CCN(Cc2nc(-c3ccccc3)no2)CC1,49.9*,-3.7,-1.0,-1.8,-10.8
Cc1ccc(-c2csc3nnc(SCC(=O)Nc4nsc(-c5ccccc5)n4)n23)cc1,3.6,2.3,3.0,3.3,14.6
O=C(O)C1C2C=CC(C2)C1C(=O)N1CCc2ccccc21 (stereo unspecified),-2.9,2.9,0.1,5.7,-5.0
Cc1cc(N2CCN(C(=O)c3[nH]c(C(F)(F)F)nc3-c3ccccc3)CC2)c2ccccc2n1,11.9,-0.9,35.6,-5.4,nt
CCN(C(=O)COC(=O)Cc1c[nH]c2ccccc12)c1c(N)n(Cc2ccccc2)c(=O)[nH]c1=O,0.3,-2.0,-0.4,-1.0,1.3
Cn1cc([N+](=O)[O-])c(C(=O)Nc2ccc(-c3nc4ccccc4o3)cc2)n1,45.9*,1.3,0.5,3.1,14.7
C=C(C)CNC(=O)CCc1nnc(C2(c3ccc(Cl)cc3)CCC2)o1,-1.7,-2.8,-0.4,4.0,-1.3
COc1ccccc1NC(=O)NNC(=O)COc1ccc2ccccc2c1,1.6,0.3,-0.2,-2.3,1.0
COc1ccc(CCNC(=O)CSc2nnc3ccc(-c4ccccn4)nn23)cc1OC,-22.2,-0.2,-0.1,2.5,-9.0
CCC(c1nnnn1-c1ccc2c(c1)OCCO2)N1CCN(Cc2c(F)cccc2Cl)CC1 (stereo unspecified),5.6,nt,-0.2,nt,nt
O=C(NC(=S)Nc1ccc(-c2ccc(CO)o2)cc1)c1cccs1,22.2,5.1,52.0*,76.6*,-8.7
CCOC(=O)CCCCCC(=O)Nc1ccc2c(c1)C(=O)N([C@H](C)CO)C[C@@H](C)[C@H](CN(C)Cc1ccc3c(c1)OCO3)O2,2.9,-1.1,0.0,3.0,-7.7
COc1cc(CNC(=O)Nc2nnc([C@@H]3C[C@H](O)[C@@H](CO)O3)s2)cc(OC)c1OC,0.9,6.9,-2.1,3.9,nt
O=C(Nc1cc(C(=O)Nc2ccccc2C(=O)O)cc(C(=O)Nc2ccccc2C(=O)O)c1)c1ccccc1,42.4*,17.7,0.1,6.6,4.0

# Source: PubChem
